Columns and labels:
[1] = target: T1, Peroxisome proliferator-activated receptor delta (Homo sapiens, UniProt Q03181); test: Transactivation of human GAL4-fused PPARdelta LBD expressed in African green monkey COS7 cells co-expressing 5Gal4 pGL3 TK Luc after overnight incubation by luciferase reporter gene assay; format: cell-based
T1 sequence (Q03181 whole entry): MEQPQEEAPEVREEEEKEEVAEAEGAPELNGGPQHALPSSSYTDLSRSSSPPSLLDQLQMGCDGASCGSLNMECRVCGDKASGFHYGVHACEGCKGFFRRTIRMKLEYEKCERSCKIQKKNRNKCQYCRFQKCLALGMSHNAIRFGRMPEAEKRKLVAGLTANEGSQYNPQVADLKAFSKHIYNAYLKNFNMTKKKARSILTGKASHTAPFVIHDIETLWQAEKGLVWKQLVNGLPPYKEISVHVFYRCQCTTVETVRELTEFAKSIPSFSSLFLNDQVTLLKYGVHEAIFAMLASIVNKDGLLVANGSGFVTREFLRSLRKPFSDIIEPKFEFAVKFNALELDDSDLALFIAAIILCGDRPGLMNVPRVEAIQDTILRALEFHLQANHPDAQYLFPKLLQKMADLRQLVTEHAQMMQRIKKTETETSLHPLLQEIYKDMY
Method in brief: (§1)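 Cell-based Gal-4 transactivation assay in COS-7 cells transfected with PPARα, PPARδ or PPARγ ligand-binding domain. EC50 and Emax were derived, with Emax as maximum activation in percent of control. EC50s are means of at least two independent experiments performed in triplicate.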

[2] = target: T2, Peroxisome proliferator-activated receptor delta (Homo sapiens) (UniProt Q03181); test: Transactivation of human GAL4-fused PPARdelta LBD expressed in African green monkey COS7 cells co-expressing 5Gal4 pGL3 TK Luc after overnight incubation by luciferase reporter gene assay relative to GW501516; format: cell-based; method in brief: as §1
T2 sequence (whole entry): T1 sequence (Q03181 whole entry)

[3] = target: T3, Peroxisome proliferator-activated receptor gamma (Homo sapiens, UniProt P37231); test: Transactivation of human GAL4-fused PPARgamma LBD expressed in African green monkey COS7 cells co-expressing 5Gal4 pGL3 TK Luc after overnight incubation by luciferase reporter gene assay; format: cell-based; method in brief: as §1
T3 sequence (P37231 whole entry): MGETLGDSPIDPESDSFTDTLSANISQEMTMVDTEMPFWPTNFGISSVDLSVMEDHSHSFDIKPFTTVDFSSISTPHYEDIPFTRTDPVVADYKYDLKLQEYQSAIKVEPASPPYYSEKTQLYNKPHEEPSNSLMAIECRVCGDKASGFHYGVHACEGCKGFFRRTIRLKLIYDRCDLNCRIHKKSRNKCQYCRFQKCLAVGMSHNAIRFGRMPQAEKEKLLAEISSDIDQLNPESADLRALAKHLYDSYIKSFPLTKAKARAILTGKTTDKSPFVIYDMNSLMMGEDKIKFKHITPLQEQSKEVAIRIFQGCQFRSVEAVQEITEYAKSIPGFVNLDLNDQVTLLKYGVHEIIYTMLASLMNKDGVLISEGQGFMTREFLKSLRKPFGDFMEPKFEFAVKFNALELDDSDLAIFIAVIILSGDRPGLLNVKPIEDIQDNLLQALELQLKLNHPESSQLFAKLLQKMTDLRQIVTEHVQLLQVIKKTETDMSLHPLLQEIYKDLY

[4] = Efflux ratio of apparent permeability in human Caco2 cells at 10 uM after 2 hrs by LC-MS/MS analysis; format: ADME, cell-based, Caco-2
[5] = target: T4, Peroxisome proliferator-activated receptor alpha (Homo sapiens) (UniProt Q07869); test: Transactivation of PPARalpha in human HuH7 cells assessed increase in [14C]oleate beta-oxidation at 1 uM preincubated for 48 hrs followed by [14C]oleate addition during last 2 hrs of incubation period relative to control; format: cell-based
T4 sequence (whole entry): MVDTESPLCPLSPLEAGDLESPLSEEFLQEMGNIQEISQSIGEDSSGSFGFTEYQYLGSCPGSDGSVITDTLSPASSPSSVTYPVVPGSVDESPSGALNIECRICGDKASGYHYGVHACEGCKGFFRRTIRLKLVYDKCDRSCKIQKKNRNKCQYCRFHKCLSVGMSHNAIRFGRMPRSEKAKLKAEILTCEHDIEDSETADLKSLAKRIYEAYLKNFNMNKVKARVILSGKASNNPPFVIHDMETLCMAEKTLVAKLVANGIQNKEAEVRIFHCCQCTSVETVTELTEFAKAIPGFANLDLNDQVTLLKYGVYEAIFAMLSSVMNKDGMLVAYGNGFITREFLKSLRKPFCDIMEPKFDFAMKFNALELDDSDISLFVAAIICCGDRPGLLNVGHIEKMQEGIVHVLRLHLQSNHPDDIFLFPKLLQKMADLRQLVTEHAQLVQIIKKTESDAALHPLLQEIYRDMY
Method in brief: (§2)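 Fatty acid beta-oxidation was used as the functional read-out. PPARα activity was tested in human hepatoma HuH7 cells and PPARδ activity in mouse myoblast C2C12 cells, at 1, 3, 10 and 30 µM. Values are % beta-oxidation, mean of at least 2 independent experiments run in triplicate, with single-experiment values flagged.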

[6] = target: T4, Peroxisome proliferator-activated receptor alpha (Homo sapiens); test: Transactivation of PPARalpha in human HuH7 cells assessed increase in [14C]oleate beta-oxidation at 10 uM preincubated for 48 hrs followed by [14C]oleate addition during last 2 hrs of incubation period relative to control; format: cell-based; method in brief: as §2
[7] = target: T5, Peroxisome proliferator-activated receptor delta (Mus musculus) (UniProt P35396); test: Transactivation of PPARdelta in mouse C2C12 cells assessed increase in [14C]oleate beta-oxidation at 1 uM preincubated for 48 hrs followed by [14C]oleate addition during last 2 hrs of incubation period relative to control; format: cell-based; method in brief: as §2
T5 sequence (whole entry): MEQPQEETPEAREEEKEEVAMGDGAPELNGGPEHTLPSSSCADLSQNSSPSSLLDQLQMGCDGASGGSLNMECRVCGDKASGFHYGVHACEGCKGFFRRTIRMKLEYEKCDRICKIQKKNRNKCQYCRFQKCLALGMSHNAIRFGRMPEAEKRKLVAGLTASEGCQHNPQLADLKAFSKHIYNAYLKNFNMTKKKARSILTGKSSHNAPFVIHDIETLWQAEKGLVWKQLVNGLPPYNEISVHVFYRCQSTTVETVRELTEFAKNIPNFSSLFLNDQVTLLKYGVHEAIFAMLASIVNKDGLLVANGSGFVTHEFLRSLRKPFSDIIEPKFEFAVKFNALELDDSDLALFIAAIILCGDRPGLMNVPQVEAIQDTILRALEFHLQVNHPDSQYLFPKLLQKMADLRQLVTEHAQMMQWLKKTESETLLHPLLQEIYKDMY

[8] = target: T5, Peroxisome proliferator-activated receptor delta (Mus musculus); test: Transactivation of PPARdelta in mouse C2C12 cells assessed increase in [14C]oleate beta-oxidation at 10 uM preincubated for 48 hrs followed by [14C]oleate addition during last 2 hrs of incubation period relative to control; format: cell-based; method in brief: as §2
[9] = Cmax in C57Bl6 mouse at 10 mg/kg, po administered as single oral dose; format: ADME, organism-based; conditions: in vivo
Method in brief: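 Single oral dose of 10 mg/kg in methyl cellulose vehicle given to C57Bl6 mice. Plasma was sampled over a 24 h period. […]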

EC50 [1] [µM]	Emax [2] [%]	EC50 [3] [µM]	efflux ratio at 2 h, 10 µM ([4]; Caco-2)	Activity [5] [%]	Activity [6] [%]	Activity [7] [%]	Activity [8] [%]	Cmax [9] [µg/mL]	Ratio ([4]; caco-2, 2 h, 10 µM)	SMILES
1.91	56	1.56	0.2	5	45	-6	12	14.6		O=C(O)CCc1cc2cc(Cl)ccc2n1S(=O)(=O)c1ccccc1
0.866	105	0.206		44	113	12	67	10.7	0.1	O=C(O)CCCc1cc2cc(Cl)ccc2n1S(=O)(=O)c1ccc2ncsc2c1 [LANIFIBRANOR]

Reference: ChEMBL document CHEMBL4020830, “Design, Synthesis, and Evaluation of a Novel Series of Indole Sulfonamide Peroxisome Proliferator Activated Receptor (PPAR) α/γ/δ Triple Activators: Discovery of Lanifibranor, a New Antifibrotic Clinical Candidate” (J Med Chem, 2018)
